Test results from article PMC3090679 (Biochemistry, 2011).
Residue numbers refer to the chain shown, from its start. “Also recorded” adds a separate entry of the source. Where two headings read alike, the source gives them in different places.

How the values were obtained:
Gαo [1] = biological target: Gαo (UniProt P59215); test: flow cytometry protein interaction assay
[2] = biological target: T1, RGS4-stimulated GTP hydrolysis by Gαo (Homo sapiens, UniProt P49798); test: Single turnover GTPase assay, RGS4 GAP activity; format: biochemical
T1 sequence (P49798 52-205 limits assumed): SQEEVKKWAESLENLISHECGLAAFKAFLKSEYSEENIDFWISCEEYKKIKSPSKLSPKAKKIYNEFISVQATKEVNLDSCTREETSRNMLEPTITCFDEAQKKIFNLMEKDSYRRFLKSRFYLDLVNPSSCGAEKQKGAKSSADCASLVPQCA
Procedure, shortened: (§1)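 Single-turnover measurement of Gαo GTP hydrolysis, with or without RGS4 or RGS8, in the presence of test compound, following a previously published method. The RGS8 homology domain was an N-terminal 6×His construct from pQE-80 carrying native Cys107 and Cys160. All proteins were purified to >90% homogeneity, and Gαo activity was confirmed by [35S]GTPγS binding. Output is the GTP hydrolysis rate constant k (sec−1).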

RGS4 wild Type = biological target: T2, RGS4 wild Type (Homo sapiens, UniProt P49798); test: FCPIA, RGS4/Gαo binding
T2 sequence (P49798 52-205 limits assumed): T1 sequence (P49798 52-205 limits assumed)

papain = biological target: T3, papain (Carica papaya, UniProt P00784); test: Papain activity assay; format: biochemical
T3 sequence (P00784 134-345): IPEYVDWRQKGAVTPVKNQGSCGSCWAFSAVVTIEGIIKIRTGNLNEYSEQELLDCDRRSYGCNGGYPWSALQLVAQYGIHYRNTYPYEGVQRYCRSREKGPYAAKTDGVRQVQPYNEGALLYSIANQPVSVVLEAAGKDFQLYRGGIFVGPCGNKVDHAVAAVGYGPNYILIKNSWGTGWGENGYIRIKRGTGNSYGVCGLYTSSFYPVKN
Procedure, shortened: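 FITC-casein was added to 250 nM final. Fluorescence (ex 485/em 520 nm) was read at intervals in the dark, and concentration dependence was taken at 5 min. Values are mean±SEM of three independent experiments.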

RGS7 = biological target: T4, RGS7 (Homo sapiens, UniProt P49802); test: FCPIA, RGS7/Gαo binding
T4 sequence (P49802 333-448 limits assumed): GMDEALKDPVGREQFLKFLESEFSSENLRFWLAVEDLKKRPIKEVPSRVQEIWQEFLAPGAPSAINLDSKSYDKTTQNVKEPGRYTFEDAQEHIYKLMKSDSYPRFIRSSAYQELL
Procedure, shortened: (§2)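 Constructs were RGS19 ΔC11 as an MBP/10×His fusion and the RGS7 homology domain as a GST fusion. Each was chemically biotinylated, immobilised on avidin microspheres and pretreated with test compound or vehicle for 15 min at room temperature. Beads were then mixed with AlexaFluor-532-Gαo plus GDP/AlF and binding was read by flow cytometry. IC50 is the mean±SEM of at least three independent experiments.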

WT RGS8 [3] = biological target: T5, WT RGS8 (Homo sapiens, UniProt P57771); test: ESI-LC/MS protein adduct analysis, WT RGS8; conditions: WT RGS8 2 μM
T5 sequence (P57771 56-171 limits assumed): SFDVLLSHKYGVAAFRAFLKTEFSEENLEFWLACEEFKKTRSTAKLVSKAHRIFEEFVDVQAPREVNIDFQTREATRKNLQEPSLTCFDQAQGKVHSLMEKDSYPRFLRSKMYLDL

Gαo [4] = biological target: T6, Gαo (Homo sapiens, UniProt P09471); test: Single turnover GTPase assay, intrinsic Gαo rate; format: biochemical; conditions: 100 μM
T6 sequence (P09471 whole entry): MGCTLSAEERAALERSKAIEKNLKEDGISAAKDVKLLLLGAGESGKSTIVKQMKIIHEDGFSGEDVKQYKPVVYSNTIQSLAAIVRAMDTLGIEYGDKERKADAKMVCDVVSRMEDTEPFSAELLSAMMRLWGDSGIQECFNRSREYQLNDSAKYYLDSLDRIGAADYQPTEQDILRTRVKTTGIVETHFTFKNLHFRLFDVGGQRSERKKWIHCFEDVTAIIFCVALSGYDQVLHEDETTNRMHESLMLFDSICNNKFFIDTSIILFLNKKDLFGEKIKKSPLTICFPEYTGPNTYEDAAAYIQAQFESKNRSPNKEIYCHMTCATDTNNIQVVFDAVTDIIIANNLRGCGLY
Procedure, shortened: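 N-terminally 6×His-tagged Gαo was purified to >90% homogeneity. Single-turnover hydrolysis of isotopically diluted γ[32P]GTP was measured. Results are expressed as the rate constant k (sec−1) of GTP hydrolysis.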

WT RGS8 [5] = biological target: T5, WT RGS8; test: Gel filtration then FCPIA competition, WT RGS8; format: binding
RGS19 = biological target: T7, RGS19 (Homo sapiens, UniProt P49795); test: FCPIA, RGS19/Gαo binding
T7 sequence (P49795 1-206 limits assumed): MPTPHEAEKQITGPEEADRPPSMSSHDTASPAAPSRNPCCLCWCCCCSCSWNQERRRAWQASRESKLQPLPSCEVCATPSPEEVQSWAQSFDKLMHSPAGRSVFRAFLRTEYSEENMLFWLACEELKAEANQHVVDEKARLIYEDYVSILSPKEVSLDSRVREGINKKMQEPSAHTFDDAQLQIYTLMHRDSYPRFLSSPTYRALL
Procedure, shortened: as §2

[6] = tested on: Gαo-dependent membrane translocation of GFP-RGS4 in HEK293T cells; test: RGS4 membrane translocation in living cells; format: cell-based, human; conditions: 100 μM
RGS8 [7] = biological target: T8, RGS8 (Homo sapiens, UniProt P57771); test: ThermoFluor thermal stability, RGS8; format: binding
T8 sequence (P57771 56-171 limits assumed): T5 sequence (P57771 56-171 limits assumed)

Gαo [8] = biological target: T6, Gαo; test: ThermoFluor thermal stability, Gαo; format: binding
107C RGS8 (C160S) = biological target: T9, 107C RGS8 (C160S) (Homo sapiens, UniProt P57771, C142S); test: FCPIA, 107C RGS8/Gαo binding
T9 sequence (P57771 74-189 isoform P57771-2 C160S): T5 sequence (P57771 56-171 limits assumed) with C87S
Procedure, shortened: (§3)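 RGS8 homology domain (N-terminal 6×His, pQE-80) with Cys→Ser site-directed mutations was chemically biotinylated on amines and loaded on avidin microspheres. Beads were treated with test compound or vehicle for 15 min at room temperature, then mixed with AlexaFluor-532-labelled Gαo plus GDP and aluminium fluoride. Binding was read by Luminex flow cytometry. Values are mean±SEM of three independent experiments.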

RGS16 = biological target: T10, RGS16 (Homo sapiens, UniProt O15492); test: FCPIA, RGS16/Gαo binding
T10 sequence (O15492 1-202): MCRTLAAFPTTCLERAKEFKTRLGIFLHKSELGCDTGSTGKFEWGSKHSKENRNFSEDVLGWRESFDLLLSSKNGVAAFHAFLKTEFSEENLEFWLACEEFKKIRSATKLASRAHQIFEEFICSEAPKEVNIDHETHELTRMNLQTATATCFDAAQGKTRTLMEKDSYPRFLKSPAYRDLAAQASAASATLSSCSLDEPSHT

RGS4 = biological target: T11, RGS4 (Homo sapiens, UniProt P49798); test: ThermoFluor thermal stability, RGS4; format: binding
T11 sequence (P49798 52-205 limits assumed): T1 sequence (P49798 52-205 limits assumed)

RGS8cys− (C160S/C107S) = biological target: T12, RGS8cys− (C160S/C107S) (Homo sapiens, UniProt P57771, C142S/C89S); test: FCPIA, RGS8cys−/Gαo binding
T12 sequence (P57771 56-171 C89S/C142S): T5 sequence (P57771 56-171 limits assumed) with C34S, C87S
Procedure, shortened: as §3

107C RGS8 = biological target: T13, 107C RGS8 (Homo sapiens, UniProt P57771, C142S); test: Gel filtration then FCPIA competition, 107C RGS8; format: binding; conditions: 107C RGS8 after gel filtration
T13 sequence (P57771 74-189 isoform P57771-2 C160S): T5 sequence (P57771 56-171 limits assumed) with C87S

RGS8 [9] = biological target: T8, RGS8; test: FCPIA, RGS8/Gαo binding
RGS8Cys− = biological target: T14, RGS8Cys− (Homo sapiens, UniProt P57771, C142S/C89S); test: ESI-LC/MS protein adduct analysis, RGS8Cys−; conditions: RGS8Cys− mutant
T14 sequence (P57771 74-189 isoform P57771-2 C107S/C160S): T5 sequence (P57771 56-171 limits assumed) with C34S, C87S

[10] = biological target: T15, RGS8-stimulated GTP hydrolysis by Gαo (Homo sapiens, UniProt P57771); test: Single turnover GTPase assay, RGS8 GAP activity; format: biochemical
T15 sequence (P57771 56-171 limits assumed): T5 sequence (P57771 56-171 limits assumed)
Procedure, shortened: as §1

160C RGS8 = biological target: T16, 160C RGS8 (Homo sapiens, UniProt P57771, C89S); test: Gel filtration after compound treatment, 160C RGS8
T16 sequence (P57771 56-171 C89S): T5 sequence (P57771 56-171 limits assumed) with C34S

160C RGS8 (C107S) = biological target: T17, 160C RGS8 (C107S) (Homo sapiens, UniProt P57771, C89S); test: FCPIA, 160C RGS8/Gαo binding
T17 sequence (P57771 56-171 C89S): T5 sequence (P57771 56-171 limits assumed) with C34S
Procedure, shortened: as §3

[11] = 100 μM, FITC-casein proteolysis
[12] = read-out: irreversible inhibition of Gα binding after extensive washing
[13] = read-out: total amount of inhibition (without a wash step)
[14] = concentration dependence or concentration not stated

Sequence of Gαo (UniProt P59215) (P59215 whole entry): as the sequence (P09471 whole entry) above, with I93V, A104S, T292P, P294S, A306T counted along it

Compound: WT RGS8 treated with CCG-50014 (with its covalently attached CCG-50014), recovered from gel filtration (domain or fragment)
- fold less potent at competing for Gα binding than vehicle-treated RGS8 (Gαo [1]): 14 fold

Compound: Cc1ccc(-n2sc(=O)n(Cc3ccc(F)cc3)c2=O)cc1 [CCG-50014, 4-(4-fluorobenzyl)-2-p-tolyl-1,2,4-thiadiazolidine-3,5-dione]
- effect on GTPase accelerating (GAP) activity of RGS4 on Gαo [2]: concentration-dependently inhibits the GAP activity; also recorded: inhibited the GTPase accelerating activity
- selectivity for RGS4 over RGS8 and RGS16 (RGS4 wild Type; FCPIA IC50 values): > 100 fold
- inhibitory activity against the RGS4-Gαo protein-protein interaction at pH 6.5 (RGS4 wild Type; FCPIA at pH 6.5 (control for papain assay)): retains full inhibitory activity
- Hill Slope (RGS4 wild Type; FCPIA, RGS4 wild type): −1.53
- reversibility of inhibition after washing with DTT (RGS4 wild Type; RGS4 beads, 100 μM for 15 minutes, wash with 1 mM DTT): partially reversed
- reversibility of inhibition after washing (RGS4 wild Type; RGS4 beads, 100 μM for 15 minutes, wash without DTT): irreversible inhibitor
- effect on papain activity (papain; [11]): no effect
- IC50 (RGS7): > 200 µM
- inhibition of RGS7/Gαo binding (in words) (RGS7; FCPIA): did not have activity
- adduct formation by LC-MS (WT RGS8 [3]): covalent adduct
- effect on intrinsic rate of GTP hydrolysis by Gαo (Gαo [4]): did not alter
- residual inhibition after gel filtration (WT RGS8 [5]): > 90%
- inhibition of RGS19/Gαo binding (in words) (RGS19): fully inhibits
- Hill Slope (RGS19; RGS19): −0.61
- effect on Gαo-dependent membrane localization of GFP-RGS4 [6]: reversed the membrane localization; also recorded: significant decrease
- effect on thermal stability of RGS8 (RGS8 [7]): thermally destabilizes
- effect on thermal stability of RGS8 (RGS8 [7]; listed as CCGA-50014): concentration-dependently destabilized
- effect on thermal stability of Gαo (Gαo [8]): no effect
- IC50 (107C RGS8 (C160S)): 46.5 µM
- reversibility of inhibition after washing (107C RGS8 (C160S); 107C RGS8, 20 μM): partially reversed
- Hill Coefficient (107C RGS8 (C160S); FCPIA, 107C RGS8, Fig. 5): −0.54
- inhibition at 20 µM (107C RGS8 (C160S); [12]): ~20%
- inhibition at 20 µM (107C RGS8 (C160S); [13]): 45 ± 2%
- inhibition of RGS16/Gαo binding (in words) (RGS16): fully inhibits
- Hill Slope (RGS16; RGS16): −1.33
- effect on thermal stability of RGS4 (RGS4): concentration-dependently destabilized
- IC50 (RGS8cys− (C160S/C107S)): > 100 µM
- competition for Gαo binding, treated versus vehicle-treated protein (107C RGS8): no discernable difference
- inhibition of RGS8/Gαo binding (in words) (RGS8 [9]; FCPIA): fully inhibits
- Hill Slope (RGS8 [9]; FCPIA, RGS8): −0.99
- Hill Coefficient (RGS8 [9]; FCPIA, wildtype RGS8, Fig. 5): −0.79
- IC50 (RGS8 [9]; IC50 (μM), FCPIA, wildtype RGS8, Fig. 5, three experiments): 6.1 µM
- reversibility of inhibition after washing with DTT (RGS8 [9]; RGS8 beads, 100 μM for 15 minutes, wash with 1 mM DTT): partially reversed
- reversibility of inhibition after washing (RGS8 [9]; RGS8 beads, 100 μM for 15 minutes, wash without DTT): irreversible inhibitor
- inhibition at 20 µM (RGS8 [9]; read-out: total amount of inhibition (without a wash step), WT RGS8, 20 μM): 64 ± 2%
- adduct formation by LC-MS (RGS8Cys−): No adducts are observed
- effect on GTPase accelerating (GAP) activity of RGS8 on Gαo [10]: concentration-dependently inhibits the GAP activity; also recorded: inhibited the GTPase accelerating activity
- state of the protein after compound treatment (160C RGS8): formed aggregates; also recorded: completely (and visually) aggregates
- IC50 (160C RGS8 (C107S)): 0.71 µM
- reversibility of inhibition after washing (160C RGS8 (C107S); 160C RGS8, 20 μM): completely irreversible
- Hill Coefficient (160C RGS8 (C107S); FCPIA, 160C RGS8, Fig. 5): −0.36
- inhibition at 20 µM (160C RGS8 (C107S); [12]): ~50%
- inhibition at 20 µM (160C RGS8 (C107S); [13]): 56 ± 1%

Compound: NC(=O)CI [iodoacetamide]
- effect on papain activity (papain; [11]): markedly inhibits
- effect on papain activity (papain; [14]): concentration-dependently inhibited
- effect on papain activity (papain; concentration dependence or concentration not stated, listed as IA): inhibited the proteolytic activity of papain in a concentration-dependent manner

Compound: CCN1C(=O)C=CC1=O [NEM, N-ethyl maleimide, reference compound]
- effect on papain activity (papain; [14]): no effect
- inhibition of RGS8/Gαo binding (in words) (RGS8 [9]; FCPIA): no effect
